For 26 compounds, Activity results are on record in ChEMBL document CHEMBL5143728, “Next-Generation Diprovocims with Potent Human and Murine TLR1/TLR2 Agonist Activity That Activate the Innate and Adaptive Immune Response” (J Med Chem, 2022).

Test [1] deals with Toll-like receptor 1/2 (Mus musculus) (UniProt Q9QUN7+Q9EPQ1). Description: Agonist activity at TLR1/TLR2 in wild type C57BL/6J mouse macrophages assessed as stimulation of TNF alpha release measured for 4 hrs by ELISA based assay relative to diprovocim-1. Further details: Activity: concentration or dose not given beside the values. The class given is cell-based. To be noted: Macrophage, filed as agonist. In short, it runs like this:
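Thioglycolate-elicited peritoneal macrophages from wild type C57BL/6J mice, harvested by PBS lavage 4 d after i.p. 4% thioglycolate. Cultured in DMEM/10% FBS at 37 °C, 5% CO2, seeded at 1 × 10⁵ cells/well and exposed to graded compound concentrations for 4 h, with final DMSO ≤0.5% held constant. LPS served as positive control. Supernatant mouse TNF-α was read by ELISA. EC50 from duplicate means.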
A general note: ELISA stands for enzyme-linked immunosorbent assay.

In a further test the target is Toll-like receptor 1/2 (Homo sapiens, UniProt O60603+Q15399). Description: Agonist activity at TLR1/TLR2 in human THP-1 derived macrophages assessed as stimulation of TNF alpha release measured for 4 hrs by ELISA based assay relative to diprovocim-1. It is filed as cell-based. Further details: Activity: concentration or dose not given beside the values. In short, it runs like this: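 THP-1 cells differentiated with 100 nM PMA in RPMI/10% FBS for 24 h, washed, then rested 24 h in fresh medium. Seeded at 0.5 × 10⁵ cells/well and exposed to graded compound concentrations for 4 h, with final DMSO held at 0.1%. LPS served as positive control and DMSO as negative control. Supernatant human TNF-α was read by ELISA. EC50 from duplicate means.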

The structures appear in SMILES notation.

With `C#CCN(C)CC(=O)OCCCCCCCCCCCCNC(=O)[C@@H]1CN(C(=O)c2ccc(C(=O)N3C[C@@H](C(=O)N[C@H]4C[C@@H]4c4ccccc4)[C@H](C(=O)N[C@H]4C[C@@H]4c4ccccc4)C3)cc2)C[C@H]1C(=O)N[C@H]1C[C@@H]1c1ccccc1`, the Activity in test [1] came to 100%; at Toll-like receptor 1/2 (filed as agonist), 40%.

Take `Nc1ccc(COCCCCCCCCCCCCNC(=O)[C@@H]2CN(C(=O)c3ccc(C(=O)N4C[C@@H](C(=O)N[C@H]5C[C@@H]5c5ccccc5)[C@H](C(=O)N[C@H]5C[C@@H]5c5ccccc5)C4)cc3)C[C@H]2C(=O)N[C@H]2C[C@@H]2c2ccccc2)cc1`: the Activity in test [1] was 130%; at Toll-like receptor 1/2 (filed as agonist), 90%.

With `C#CCOCC(=O)OCCCCCCCCCCCCNC(=O)[C@@H]1CN(C(=O)c2ccc(C(=O)N3C[C@@H](C(=O)N[C@H]4C[C@@H]4c4ccccc4)[C@H](C(=O)N[C@H]4C[C@@H]4c4ccccc4)C3)cc2)C[C@H]1C(=O)N[C@H]1C[C@@H]1c1ccccc1`, the results for the Activity (in test [1]; at Toll-like receptor 1/2) were 110% and 30%, respectively.

Turning to `C[C@@H](NC(=O)OC(C)(C)C)C(=O)OCCCCCCCCCCCCNC(=O)[C@@H]1CN(C(=O)c2ccc(C(=O)N3C[C@@H](C(=O)N[C@H]4C[C@@H]4c4ccccc4)[C@H](C(=O)N[C@H]4C[C@@H]4c4ccccc4)C3)cc2)C[C@H]1C(=O)N[C@H]1C[C@@H]1c1ccccc1`, the Activity came out at 200% in test [1] and 110% at Toll-like receptor 1/2 (filed as agonist).

As to `O=C(CNC(=O)OCc1ccccc1)OCCCCCCCCCCCCNC(=O)[C@@H]1CN(C(=O)c2ccc(C(=O)N3C[C@@H](C(=O)N[C@H]4C[C@@H]4c4ccccc4)[C@H](C(=O)N[C@H]4C[C@@H]4c4ccccc4)C3)cc2)C[C@H]1C(=O)N[C@H]1C[C@@H]1c1ccccc1`, the Activity in test [1] was found to be 410%; on Toll-like receptor 1/2 (filed as agonist) it was 100%.

In the case of `CC(C)(C)OC(=O)c1ccc(C(=O)OCCCCCCCCCCCCNC(=O)[C@@H]2CN(C(=O)c3ccc(C(=O)N4C[C@@H](C(=O)N[C@H]5C[C@@H]5c5ccccc5)[C@H](C(=O)N[C@H]5C[C@@H]5c5ccccc5)C4)cc3)C[C@H]2C(=O)N[C@H]2C[C@@H]2c2ccccc2)cc1`, the Activity in test [1] came to 190%; on Toll-like receptor 1/2 (filed as agonist), 90%.

Take `O=C(O)c1ccc(C(=O)OCCCCCCCCCCCCNC(=O)[C@@H]2CN(C(=O)c3ccc(C(=O)N4C[C@@H](C(=O)N[C@H]5C[C@@H]5c5ccccc5)[C@H](C(=O)N[C@H]5C[C@@H]5c5ccccc5)C4)cc3)C[C@H]2C(=O)N[C@H]2C[C@@H]2c2ccccc2)cc1`: the results for the Activity (in test [1]; on Toll-like receptor 1/2 (filed as agonist)) were 120% and 100%, respectively.

Regarding `CC(C)(C)OC(=O)N[C@@H](COCc1ccccc1)C(=O)OCCCCCCCCCCCCNC(=O)[C@@H]1CN(C(=O)c2ccc(C(=O)N3C[C@@H](C(=O)N[C@H]4C[C@@H]4c4ccccc4)[C@H](C(=O)N[C@H]4C[C@@H]4c4ccccc4)C3)cc2)C[C@H]1C(=O)N[C@H]1C[C@@H]1c1ccccc1`, the figures for the Activity (in test [1]; at Toll-like receptor 1/2 (filed as agonist)) were 370% and 100%, respectively.

For the compound `[N-]=[N+]=NCC(=O)OCCCCCCCCCCCCNC(=O)[C@@H]1CN(C(=O)c2ccc(C(=O)N3C[C@@H](C(=O)N[C@H]4C[C@@H]4c4ccccc4)[C@H](C(=O)N[C@H]4C[C@@H]4c4ccccc4)C3)cc2)C[C@H]1C(=O)N[C@H]1C[C@@H]1c1ccccc1`, the Activity came to 120% in test [1] and 100% on Toll-like receptor 1/2 (filed as agonist).

For the compound `CC(C)(C)C(=O)NCC(=O)OCCCCCCCCCCCCNC(=O)[C@@H]1CN(C(=O)c2ccc(C(=O)N3C[C@@H](C(=O)N[C@H]4C[C@@H]4c4ccccc4)[C@H](C(=O)N[C@H]4C[C@@H]4c4ccccc4)C3)cc2)C[C@H]1C(=O)N[C@H]1C[C@@H]1c1ccccc1`, the Activity (in test [1]; at Toll-like receptor 1/2 (filed as agonist)) was 110% in each case.

As to `O=C(CNC(=O)C(=O)O)OCCCCCCCCCCCCNC(=O)[C@@H]1CN(C(=O)c2ccc(C(=O)N3C[C@@H](C(=O)N[C@H]4C[C@@H]4c4ccccc4)[C@H](C(=O)N[C@H]4C[C@@H]4c4ccccc4)C3)cc2)C[C@H]1C(=O)N[C@H]1C[C@@H]1c1ccccc1`, the figures for the Activity (in test [1]; at Toll-like receptor 1/2 (filed as agonist)) were 250% and 120%, respectively.

Take `CN(C)CC(=O)OCCCCCCCCCCCCNC(=O)[C@@H]1CN(C(=O)c2ccc(C(=O)N3C[C@@H](C(=O)N[C@H]4C[C@@H]4c4ccccc4)[C@H](C(=O)N[C@H]4C[C@@H]4c4ccccc4)C3)cc2)C[C@H]1C(=O)N[C@H]1C[C@@H]1c1ccccc1`: the figures for the Activity (in test [1]; on Toll-like receptor 1/2 (filed as agonist)) were 140% and 100%, respectively.

`Nc1ccc(C(=O)OCCCCCCCCCCCCNC(=O)[C@@H]2CN(C(=O)c3ccc(C(=O)N4C[C@@H](C(=O)N[C@H]5C[C@@H]5c5ccccc5)[C@H](C(=O)N[C@H]5C[C@@H]5c5ccccc5)C4)cc3)C[C@H]2C(=O)N[C@H]2C[C@@H]2c2ccccc2)cc1`: the Activity in test [1] is 300%; on Toll-like receptor 1/2 (filed as agonist) it was 100%.

Consider `O=C(CNC(=O)OCC(Cl)(Cl)Cl)OCCCCCCCCCCCCNC(=O)[C@@H]1CN(C(=O)c2ccc(C(=O)N3C[C@@H](C(=O)N[C@H]4C[C@@H]4c4ccccc4)[C@H](C(=O)N[C@H]4C[C@@H]4c4ccccc4)C3)cc2)C[C@H]1C(=O)N[C@H]1C[C@@H]1c1ccccc1`, for which the Activity worked out at 300% in test [1] and 100% on Toll-like receptor 1/2 (filed as agonist).

As to `CC(C)(C)OC(=O)CNC(=O)CCCCCCCCCCCNC(=O)[C@@H]1CN(C(=O)c2ccc(C(=O)N3C[C@@H](C(=O)N[C@H]4C[C@@H]4c4ccccc4)[C@H](C(=O)N[C@H]4C[C@@H]4c4ccccc4)C3)cc2)C[C@H]1C(=O)N[C@H]1C[C@@H]1c1ccccc1`, the Activity in test [1] is 70%; at Toll-like receptor 1/2 (filed as agonist) it was 100%.

`O=C(COCc1ccccc1)OCCCCCCCCCCCCNC(=O)[C@@H]1CN(C(=O)c2ccc(C(=O)N3C[C@@H](C(=O)N[C@H]4C[C@@H]4c4ccccc4)[C@H](C(=O)N[C@H]4C[C@@H]4c4ccccc4)C3)cc2)C[C@H]1C(=O)N[C@H]1C[C@@H]1c1ccccc1`: the values for the Activity (in test [1]; at Toll-like receptor 1/2 (filed as agonist)) were 220% and 130%, respectively.

`O=C(O)c1ccc(C(=O)NCCOCCCCCCCCCCCCNC(=O)[C@@H]2CN(C(=O)c3ccc(C(=O)N4C[C@@H](C(=O)N[C@H]5C[C@@H]5c5ccccc5)[C@H](C(=O)N[C@H]5C[C@@H]5c5ccccc5)C4)cc3)C[C@H]2C(=O)N[C@H]2C[C@@H]2c2ccccc2)cc1`: the Activity in test [1] worked out at 50%; on Toll-like receptor 1/2 (filed as agonist), 100%.

For the compound `NCCCCCCCCCCCCNC(=O)[C@@H]1CN(C(=O)c2ccc(C(=O)N3C[C@@H](C(=O)N[C@H]4C[C@@H]4c4ccccc4)[C@H](C(=O)N[C@H]4C[C@@H]4c4ccccc4)C3)cc2)C[C@H]1C(=O)N[C@H]1C[C@@H]1c1ccccc1`, the Activity was 130% in test [1] and 140% at Toll-like receptor 1/2 (filed as agonist).

As for `[N-]=[N+]=NCCCCCCCCCCCCNC(=O)[C@@H]1CN(C(=O)c2ccc(C(=O)N3C[C@@H](C(=O)N[C@H]4C[C@@H]4c4ccccc4)[C@H](C(=O)N[C@H]4C[C@@H]4c4ccccc4)C3)cc2)C[C@H]1C(=O)N[C@H]1C[C@@H]1c1ccccc1`, the Activity in test [1] came out at 50%; at Toll-like receptor 1/2, 30%.

In the case of `Cc1ccc(S(=O)(=O)n2cnc(C[C@H](NC(=O)OC(C)(C)C)C(=O)OCCCCCCCCCCCCNC(=O)[C@@H]3CN(C(=O)c4ccc(C(=O)N5C[C@@H](C(=O)N[C@H]6C[C@@H]6c6ccccc6)[C@H](C(=O)N[C@H]6C[C@@H]6c6ccccc6)C5)cc4)C[C@H]3C(=O)N[C@H]3C[C@@H]3c3ccccc3)c2)cc1`, the Activity in test [1] stood at 110%; at Toll-like receptor 1/2 (filed as agonist) it was 90%.

On to `COC(=O)CNC(=O)OCCCCCCCCCCCCNC(=O)[C@@H]1CN(C(=O)c2ccc(C(=O)N3C[C@@H](C(=O)N[C@H]4C[C@@H]4c4ccccc4)[C@H](C(=O)N[C@H]4C[C@@H]4c4ccccc4)C3)cc2)C[C@H]1C(=O)N[C@H]1C[C@@H]1c1ccccc1`, for which the Activity (in test [1]; at Toll-like receptor 1/2 (filed as agonist)) was 90% each time.

As to `CC(C)[C@H](NC(=O)OC(C)(C)C)C(=O)OCCCCCCCCCCCCNC(=O)[C@@H]1CN(C(=O)c2ccc(C(=O)N3C[C@@H](C(=O)N[C@H]4C[C@@H]4c4ccccc4)[C@H](C(=O)N[C@H]4C[C@@H]4c4ccccc4)C3)cc2)C[C@H]1C(=O)N[C@H]1C[C@@H]1c1ccccc1`, the Activity in test [1] was determined as 180%; at Toll-like receptor 1/2 (filed as agonist), 100%.

For the compound `CC(C)(C)OCC(=O)OCCCCCCCCCCCCNC(=O)[C@@H]1CN(C(=O)c2ccc(C(=O)N3C[C@@H](C(=O)N[C@H]4C[C@@H]4c4ccccc4)[C@H](C(=O)N[C@H]4C[C@@H]4c4ccccc4)C3)cc2)C[C@H]1C(=O)N[C@H]1C[C@@H]1c1ccccc1`, the values for the Activity (in test [1]; at Toll-like receptor 1/2 (filed as agonist)) were 230% and 100%, respectively.

Consider `O=C(NCCCCCCCCCCCCO)[C@@H]1CN(C(=O)c2ccc(C(=O)N3C[C@@H](C(=O)N[C@H]4C[C@@H]4c4ccccc4)[C@H](C(=O)N[C@H]4C[C@@H]4c4ccccc4)C3)cc2)C[C@H]1C(=O)N[C@H]1C[C@@H]1c1ccccc1`, for which the Activity in test [1] came out at 110%; on Toll-like receptor 1/2 (filed as agonist), 90%.

As for `O=C(NCCCCCCCCCCCCOCc1ccc([N+](=O)[O-])cc1)[C@@H]1CN(C(=O)c2ccc(C(=O)N3C[C@@H](C(=O)N[C@H]4C[C@@H]4c4ccccc4)[C@H](C(=O)N[C@H]4C[C@@H]4c4ccccc4)C3)cc2)C[C@H]1C(=O)N[C@H]1C[C@@H]1c1ccccc1`, the Activity came to 230% in test [1] and 110% at Toll-like receptor 1/2 (filed as agonist).

On to `CC(C)(C)OC(=O)N[C@@H](Cc1ccccc1)C(=O)OCCCCCCCCCCCCNC(=O)[C@@H]1CN(C(=O)c2ccc(C(=O)N3C[C@@H](C(=O)N[C@H]4C[C@@H]4c4ccccc4)[C@H](C(=O)N[C@H]4C[C@@H]4c4ccccc4)C3)cc2)C[C@H]1C(=O)N[C@H]1C[C@@H]1c1ccccc1`, for which the values for the Activity (in test [1]; at Toll-like receptor 1/2 (filed as agonist)) were 220% and 100%, respectively.
